SMILES strings stand for the structures. Calls of active or inactive are those of the source.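 Rule for the calls, unless noted: active = fluorescence slope after compound addition differing from the mean of all screened samples at 99.7% confidence, in either direction; inactive = the rest.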

Broadly, the inhibition is the change of the read-out against control, counted positive when it falls.

Assay [1] in a line: inhibitors of TNFa-induced NFkB p65 translocation, primary screen, imaging, HUVEC, MLSMR starter and 10KST1 sets (AID 438;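 active = inhibition above 20% together with a positive visual image hit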;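 note: compound added about 3h40 before a 20 min TNFalpha stimulation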;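 for inhibition: signal is the nuclear over cytoplasmic p65 intensity ratio per well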). The following applies: HUVEC TNFa-induced p65 nuclear translocation; cell count: measured here: nuclei count (cytotoxicity indicator), at 2.08 µM; inhibition: at 2 µM, stronger effect = higher value, 0% TNFa-plus-vehicle, 100% no-TNFa wells.
A short description of assay [2]: endothelial E-selectin expression blockers – imaging, HUVEC, immunofluorescence, MLSMR starter and 10KST1 sets, primary screen (AID 487;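 active = visually confirmed hit in the image check and inhibition above 20%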;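 for inhibition: signal is fraction of cell area covered by stained E-selectin grains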;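 for nuclei count: 100% = median nuclei count of all wells on the same plate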). Particulars: HUVEC TNFalpha-induced E-selectin immunofluorescence imaging, at 2 µM; inhibition: stronger effect = higher value; nuclei count: measured here: cell number, toxicity.
A short description of assay [3]: Primary imaging screen for DUSP6 inhibitors that restore phospho-Erk in transfected HeLa cells, chemical complementation (AID 609;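 active = compounds giving at least 50% inhibition in the cell-based MKP-3 phosphatase rescue imaging test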;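 for inhibition: phospho-Erk level distribution per well compared with pooled transfected vehicle control wells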). The following applies: HeLa MKP-3 transfected, phospho-Erk imaging KS statistic, at 10 µM, cells stimulated with TPA for 15 min.
Assay [4] addresses Dual specificity protein phosphatase 6 (Homo sapiens) (UniProt Q16828). The description is as above. The following applies: HeLa MKP-3 transfected, phospho-Erk imaging KS statistic; at 10 µM; stronger effect = higher value; cells stimulated with TPA for 15 min.
Assay [5] deals with Voltage-gated potassium channel subunit beta-2 (Rattus norvegicus) (UniProt P62483). Nature of the assay: inhibitors of rat Kvbeta2 reductase activity – biochemical, NADPH fluorescence, primary screen (AID 622;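 active = fluorescence slope higher than the sample average by over 3 SD, cut at about -0.22 in these data, passing the limit was not always enough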;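 note: slope of raw intensity against log time taken from 70 to 1610 s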). The following applies: recombinant KvBeta, 4-cyanobenzaldehyde reduction, at 10 µM, stronger effect = higher value.
Assay [6] shares this target. Nature of the assay: enhancers of rat Kvbeta2 NADPH turnover – biochemical, NADPH fluorescence, primary screen (AID 623;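 active = NADPH fluorescence slope more negative than the mean of all samples by about 3 SD, 99.7% confidence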;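 note: fluorescence intensity change per second fitted from 20 to 320 s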). The following applies: Recombinant KvBeta, NADPH fluorescence decrease slope, 10 min; at 10 µM; stronger effect = lower value.
Assay [7] concerns the target Alpha-2C adrenergic receptor (Homo sapiens) (UniProt P18825). Nature of the assay: compounds altering alpha2C-coupled GIRK flux – cell-based, HEK293 alpha2C/GIRK1/2, thallium flux, primary screen (AID 624).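 Note: slope of fluorescence ratio to pre-addition baseline per second over 15 to 24 s.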 Particulars: thallium flux BTC fluorescence, at 10 µM, actives lie on both sides.
Assay [8] in a line: inhibitors of larval lipid processing in zebrafish, primary screen, whole organism, PED6 fluorescence, gall bladder and intestine (AID 686;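 active = a full or partial loss of lipid-probe fluorescence in the fish gall bladder, intestine or both, judged by eye; inactive = no fluorescence loss, or compound toxic to the fish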;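 note: larvae 5 to 7 days old with five fish per well; signal comes from phospholipase A2 cleavage of quenched PED6 carried via bile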). Particulars: Zebrafish larvae PED6 lipid processing, fluorescence scoring; screened at 20 µM (by protocol). In short, it runs like this: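 system = live zebrafish larvae aged 5-7 days, whole organism | probe or stimulus = ingested quenched lipid PED6 at 100 nM | doses = 20 µM single dose | timing = overnight exposure | detection = fluorescence microscopy with visual scoring of gall bladder and intestine | read-out = visual per-well fluorescence inhibition score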

Assay [9] is described as follows: loss of swimming-algae plug formation – whole organism, Chlamydomonas reinhardtii, WT vs cilia-less mutant, absorbance, 96-well, primary screen (AID 463189;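 active = inhibition at or above 50% relative to wild type and mutant plate controls; inactive = inhibition below 50%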;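 note: 0% = wild type cc124 cells in DMSO and 100% = ciliumless bld1 mutant cells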). Particulars: Chlamydomonas reinhardtii gravitaxis, OD600 absorbance, 2 days; at 10 µM; stronger effect = higher value.
[10] abbreviates: measured here: cell density z-score.
Setting [11] is: measured here: nuclear c-Myc green intensity z-score.
The mark [12] stands for this setting: measured here: nuclear pErk red intensity z-score, stronger effect = higher value.

Chain of Voltage-gated potassium channel subunit beta-2 (Rattus norvegicus) (P62483 whole entry, looked up): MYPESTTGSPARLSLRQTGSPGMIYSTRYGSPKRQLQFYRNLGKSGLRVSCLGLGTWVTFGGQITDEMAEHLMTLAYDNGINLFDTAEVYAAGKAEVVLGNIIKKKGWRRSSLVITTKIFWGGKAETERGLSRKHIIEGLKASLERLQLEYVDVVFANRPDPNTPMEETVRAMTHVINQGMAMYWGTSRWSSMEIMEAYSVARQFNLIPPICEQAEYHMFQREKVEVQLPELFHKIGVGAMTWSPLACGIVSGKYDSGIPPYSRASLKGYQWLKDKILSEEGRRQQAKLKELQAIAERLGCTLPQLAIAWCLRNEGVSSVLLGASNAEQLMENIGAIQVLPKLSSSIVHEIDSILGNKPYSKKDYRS
Chain of Dual specificity protein phosphatase 6 (Homo sapiens) (Q16828 whole entry, looked up): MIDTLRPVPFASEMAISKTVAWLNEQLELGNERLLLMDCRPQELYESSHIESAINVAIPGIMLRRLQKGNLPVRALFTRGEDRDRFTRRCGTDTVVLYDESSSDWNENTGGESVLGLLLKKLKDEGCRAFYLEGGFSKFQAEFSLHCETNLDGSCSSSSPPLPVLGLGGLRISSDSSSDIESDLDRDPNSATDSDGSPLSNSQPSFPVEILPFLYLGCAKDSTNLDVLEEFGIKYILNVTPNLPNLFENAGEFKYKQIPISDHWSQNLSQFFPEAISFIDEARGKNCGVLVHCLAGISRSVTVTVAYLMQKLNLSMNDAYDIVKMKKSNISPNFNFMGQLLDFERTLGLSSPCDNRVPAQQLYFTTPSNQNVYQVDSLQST
Chain of Alpha-2C adrenergic receptor (Homo sapiens) (P18825 whole entry, looked up): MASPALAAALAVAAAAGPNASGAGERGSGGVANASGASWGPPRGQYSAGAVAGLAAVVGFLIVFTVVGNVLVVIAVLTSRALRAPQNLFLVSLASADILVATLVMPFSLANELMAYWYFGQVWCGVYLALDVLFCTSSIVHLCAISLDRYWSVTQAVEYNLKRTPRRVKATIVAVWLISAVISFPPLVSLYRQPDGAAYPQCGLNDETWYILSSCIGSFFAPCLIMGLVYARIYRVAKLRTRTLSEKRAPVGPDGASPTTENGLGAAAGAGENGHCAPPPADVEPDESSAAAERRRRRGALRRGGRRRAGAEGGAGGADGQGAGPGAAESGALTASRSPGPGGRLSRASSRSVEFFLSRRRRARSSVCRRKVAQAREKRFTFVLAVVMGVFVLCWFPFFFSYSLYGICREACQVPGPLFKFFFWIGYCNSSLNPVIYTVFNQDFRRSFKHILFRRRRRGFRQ

Regarding `C=CCc1c(C)c(C#N)c2nc3ccccc3n2c1N1CCN(C)CC1`, the cell count in [1] was determined as 528. Moreover, the inhibition in assay [1] is -23% (inactive); in assay [2], -93.7% (inactive); in assay [4], -15% (inactive); in [9] it was 7.97% (inactive). Moreover, the nuclei count in [2] worked out at 150%. The z-score in [3] (setting [10]) was -0.94; in assay [3] (setting [11]), -0.784; in [3] (setting [12]), -1.36. In addition, the fluorescence slope in [5] was -0.476 (inactive). Further, the NADPH fluorescence slope in assay [6] was -2e-05 (inactive). Also, the slope in assay [7] is 0.00524 (inactive). In assay [8], the compound was classed as inactive.
For `COc1cccc(N2CCN(C3CC(=O)N(c4cccc(Cl)c4)C3=O)CC2)c1` (stereo unspecified), the cell count in [1] was determined as 325. Also, the inhibition in assay [1] is -2.2% (inactive); in assay [2], -62.9% (inactive); in assay [4], 3.42% (inactive); in assay [9], -11.3% (inactive). Also, in [2], the nuclei count worked out at 80.7%. In addition, the z-score was -0.898 in assay [3] (setting [10]), 1.47 in assay [3] (setting [11]) and -0.427 in [3] (setting [12]). The fluorescence slope in [5] is -0.43 (inactive). In addition, the NADPH fluorescence slope in [6] was -0.00011 (inactive). Besides, the slope in assay [7] was 0.00471 (inactive). Moreover, in [8], the outcome was inactive.
In the case of `N#CCSc1nc2c(cc1C#N)CCCCCC2`, the cell count in [1] was determined as 603. The inhibition is -18.1% (inactive) in assay [1], 46.1% (inactive) in assay [2], 2.92% (inactive) in assay [4] and 19.7% (inactive) in assay [9]. In addition, the nuclei count in [2] amounted to 147%. The figures for the z-score in assay [3] (setting [10]), in assay [3] (setting [11]) and in assay [3] (setting [12]) were 0.833, -0.157 and -0.809, respectively. In addition, the fluorescence slope in assay [5] is -0.354 (inactive). Also, in [6], the NADPH fluorescence slope was -8.7e-06 (inactive). Moreover, the slope in [7] is 0.0055 (inactive). Moreover, in [8], the outcome was inactive.
With `Cc1ccccc1-c1nn2c(-c3ccccc3)nnc2s1`, the cell count in [1] came out at 590. Moreover, the inhibition is -20% (inactive) in assay [1], -150% (inactive) in assay [2], -2.47% (inactive) in assay [4] and 92.9% (active) in assay [9]. In [2], the nuclei count is 149%. Moreover, the z-score was 0.229 in assay [3] (setting [10]), -1.66 in assay [3] (setting [11]) and 0.142 in [3] (setting [12]). Besides, the fluorescence slope in [5] was -0.451 (inactive). The NADPH fluorescence slope in [6] is -6e-05 (inactive). In addition, the slope in [7] is 0.00655 (inactive). In addition, the compound was called inactive in assay [8].
Regarding `CCOC(=O)c1[nH]c2cc3c(cc2c1NC(=O)CN1CCCCC1C)OCO3` (stereo unspecified), in assay [1], the cell count was determined as 588. The inhibition in [1] is -1.8% (inactive); in assay [2], 46.2% (inactive); in assay [4] it was -10.5% (inactive); in [9], -2.82% (inactive). The same compound yielded a nuclei count in assay [2] of 167%. For the same compound, the z-score in assay [3] (setting [10]) was 0.894; in assay [3] (setting [11]), -1.11; in assay [3] (setting [12]) it was -0.403. In assay [5], the fluorescence slope is -0.229 (inactive). The NADPH fluorescence slope in assay [6] is -2e-05 (inactive). In [7], the slope is 0.00474 (inactive). The compound was classed as inactive in assay [8].
Regarding `CCCCOc1ccccc1/C=c1/sc2nc(-c3oc4ccccc4c3C)nn2c1=O`, the cell count in [1] is 431. Moreover, the inhibition was 0.7% (inactive) in assay [1], -36.7% (inactive) in assay [2], 2.46% (inactive) in assay [4] and -7.58% (inactive) in assay [9]. Further, the nuclei count in [2] was found to be 128%. Moreover, the z-score in assay [3] (setting [10]) was 0.907; in [3] (setting [11]) it was 2.04; in [3] (setting [12]) it was -0.0877. In assay [5], the fluorescence slope is -0.325 (inactive). The NADPH fluorescence slope in [6] was -1e-05 (inactive). Also, the slope in assay [7] was 0.00462 (inactive). Also, the compound was classed as inactive in assay [8].
As to `CC(C)(C)NC(=O)CSc1nsc(SCC(=O)NC(C)(C)C)c1C#N`, in assay [1], the cell count was determined as 601. The inhibition in [1] was -26% (inactive); in assay [2], 18.9% (inactive); in assay [4], -4.27% (inactive); in assay [9], 12.4% (inactive). In assay [2], the nuclei count was 178%. Further, the z-score was -0.466 in [3] (setting [10]), -1.37 in assay [3] (setting [11]) and 0.955 in assay [3] (setting [12]). The fluorescence slope in assay [5] was -0.412 (inactive). In addition, in [6], the NADPH fluorescence slope is -6.5e-05 (inactive). Moreover, the slope in assay [7] was 0.00541 (inactive). Also, the compound was classed as inactive in [8].

For the origin of these results see PubChem BioAssay.
